Results: ChEMBL document CHEMBL1926651, “Design, synthesis, antiviral and cytostatic evaluation of novel isoxazolidine nucleotide analogues with a 1,2,3-triazole linker” (Eur J Med Chem, 2012)
Activity calls are given as the source filed them. No cut-off for these calls is given here.

Columns and labels:
HeLa = assay: Cytotoxicity against human HeLa cells 3 days by coulter counting; format: functional; conditions: 72 h
Outline: (§1)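 Cells were suspended at 300,000–500,000 cells/mL and added 1:1 to compound dilutions. Incubation was at 37 °C, 2 days for L1210 and 3 days for CEM, HeLa and HEL. Cells were counted with a Coulter counter. CC50 is the concentration inhibiting cell proliferation by 50%.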

Felid alphaherpesvirus 1 = assay: Antiviral activity against Felid herpesvirus 1 infected in CrFK cells assessed as inhibition of viral plaque formation at 250 uM; format: functional, organism-based
Outline: (§2)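 Confluent host cell monolayers were inoculated with 100 CCID50 of virus in the presence of test compound at serial dilutions (250, 50, 10, … μM). Viral cytopathicity was scored once it reached completion in untreated virus-infected controls.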

[1] = system: Vesicular stomatitis virus; assay: Antiviral activity against Vesicular stomatitis virus infected in human Hela cells assessed as inhibition of viral plaque formation at 250 uM; format: functional, organism-based
Sindbis virus = assay: Antiviral activity against Sindbis virus infected in african green monkey Vero cells assessed as inhibition of viral plaque formation at 250 uM; format: functional, organism-based; outline: as §2
[2] = system: Human immunodeficiency virus 2; assay: Antiviral activity against Human immunodeficiency virus 2 infected in human CEM cells assessed as inhibition of virus-induced giant cell formation after 4 days by microscopic analysis; format: functional, organism-based; conditions: CCRF-CEM
Outline: (§3)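 CEM cells at about 3 × 10⁵ cells/cm³ were infected with 100 CCID50/mL of HIV-1(IIIB) or HIV-2(ROD), then seeded into wells holding test compound dilutions. After 4 days at 37 °C, virus-induced giant cell formation was scored microscopically.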

Coxsackievirus B4 [3] = assay: Antiviral activity against Coxsackievirus B4 infected in human HeLa cells assessed as inhibition of viral plaque formation at 250 uM; format: functional, organism-based; outline: as §2
Human respirovirus 3 = assay: Antiviral activity against Parainfluenza-3 virus infected in african green monkey Vero cells assessed as inhibition of viral plaque formation at 250 uM; format: functional, organism-based; outline: as §2
Human alphaherpesvirus 1 [4] = assay: Antiviral activity against thymidine kinase-deficient acv-resistant Herpes simplex virus 1 KOS infected in human HEL cells assessed as inhibition of viral plaque formation at 250 uM; format: functional, organism-based
Feline coronavirus = assay: Antiviral activity against Feline coronavirus infected in CrFK cells assessed as inhibition of viral plaque formation at 250 uM; format: functional, organism-based; outline: as §2
Human alphaherpesvirus 3 [5] = assay: Antiviral activity against thymidine kinase-deficient Varicella Zoster virus 07/1 infected in human HEL cells assessed as inhibition of viral plaque formation at 250 uM; format: functional, organism-based
Human alphaherpesvirus 3 [6] = assay: Antiviral activity against thymidine kinase-positive Varicella Zoster virus Oka infected in human HEL cells assessed as inhibition of viral plaque formation at 250 uM; format: functional, cell-based; conditions: strain Oka vaccine
Coxsackievirus B4 [7] = assay: Antiviral activity against Coxsackievirus B4 infected in african green monkey Vero cells assessed as inhibition of viral plaque formation at 250 uM; format: functional, organism-based; outline: as §2
[8] = system: Human immunodeficiency virus 1; assay: Antiviral activity against Human immunodeficiency virus 1 infected in human CEM cells assessed as inhibition of virus-induced giant cell formation after 4 days by microscopic analysis; format: functional, organism-based; conditions: CCRF-CEM; outline: as §3
Human alphaherpesvirus 1 [9] = assay: Antiviral activity against Herpes simplex virus 1 KOS infected in human HEL cells assessed as inhibition of viral plaque formation at 250 uM; format: functional, organism-based; outline: as §2
[10] = system: Respiratory syncytial virus; assay: Antiviral activity against Respiratory syncytial virus infected in human HeLa cells assessed as inhibition of viral plaque formation at 250 uM; format: functional, organism-based; outline: as §2
HEL = assay: Cytotoxicity against human HEL cells 3 days by coulter counting; format: functional; conditions: 72 h; outline: as §1
Human alphaherpesvirus 2 = assay: Antiviral activity against Herpes simplex virus 2 G infected in human HEL cells assessed as inhibition of viral plaque formation at 250 uM; format: functional, organism-based; conditions: strain G
[11] = system: Vesicular stomatitis virus; assay: Antiviral activity against Vesicular stomatitis virus infected in human HEL cells assessed as inhibition of viral plaque formation at 250 uM; format: functional, organism-based; outline: as §2
Vaccinia virus = assay: Antiviral activity against Vaccinia virus infected in human HEL cells assessed as inhibition of viral plaque formation at 250 uM; format: functional, organism-based; conditions: Orthopoxvirus vaccinia; outline: as §2
Human betaherpesvirus 5 [12] = assay: Antiviral activity against Human cytomegalovirus AD169 infected in human HEL cells assessed as inhibition of viral plaque formation at 250 uM; format: functional, organism-based
CCRF-CEM = assay: Cytotoxicity against human CEM cells 3 days by coulter counting; format: functional; conditions: 72 h; outline: as §1
L1210 = assay: Cytotoxicity against mouse L1210 cells 2 days by coulter counting; format: functional; conditions: L1210, 48 h; outline: as §1
Human betaherpesvirus 5 [13] = assay: Antiviral activity against Human cytomegalovirus Davis infected in human HEL cells assessed as inhibition of viral plaque formation at 250 uM; format: functional, organism-based
Punta Toro virus = assay: Antiviral activity against Punta Toro virus infected in african green monkey Vero cells assessed as inhibition of viral plaque formation at 250 uM; format: functional, organism-based
[14] = system: Mammalian orthoreovirus 1; assay: Antiviral activity against Reovirus-1 infected in african green monkey Vero cells assessed as inhibition of viral plaque formation at 250 uM; format: functional, organism-based; outline: as §2

SMILES	CC50 (HeLa)	Activity (Felid alphaherpesvirus 1)	Activity [1]	Activity (Sindbis virus)	Activity [2]	Activity (Coxsackievirus B4 [3])	Activity (Human respirovirus 3)	Activity (Human alphaherpesvirus 1 [4])	Activity (Feline coronavirus)	Activity (Human alphaherpesvirus 3 [5])	Activity (Human alphaherpesvirus 3 [6])	Activity (Coxsackievirus B4 [7])	Activity [8]	Activity (Human alphaherpesvirus 1 [9])	Activity [10]	CC50 (HEL)	Activity (Human alphaherpesvirus 2)	Activity [11]	Activity (Vaccinia virus)	Activity (Human betaherpesvirus 5 [12])	further results
CCOP(=O)(OCC)[C@@H]1C[C@@H](n2cc(Cn3cc(C)c(=O)[nH]c3=O)nn2)ON1C (relative stereo)	> 250 µM	inactive	inactive	inactive	inactive	inactive	inactive	inactive	inactive	inactive	inactive	inactive	inactive	inactive	inactive	> 100 µM	inactive	inactive	inactive	inactive	CC50 (CCRF-CEM): > 250 µM; CC50 (L1210): ≥ 250 µM; Activity (Human betaherpesvirus 5 [13]): inactive; Activity (Punta Toro virus): inactive; Activity [14]: inactive
CCOP(=O)(OCC)[C@@H]1C[C@H](n2cc(Cn3cnc4c(N)ncnc43)nn2)ON1C (relative stereo)	≥ 250 µM	inactive	inactive	inactive	inactive	inactive	inactive	inactive	inactive	inactive	inactive	inactive	inactive	inactive	inactive	> 100 µM	inactive	inactive	inactive	inactive	CC50 (CCRF-CEM): > 250 µM; CC50 (L1210): 147 µM; Activity (Human betaherpesvirus 5 [13]): inactive; Activity (Punta Toro virus): inactive; Activity [14]: inactive
CCOP(=O)(OCC)[C@@H]1C[C@@H](n2cc(Cn3ccc(NC(C)=O)nc3=O)nn2)ON1C (relative stereo)	> 250 µM	inactive	inactive	inactive	inactive	inactive	inactive	inactive	inactive	inactive	inactive	inactive	inactive	inactive	inactive	> 100 µM	inactive	inactive	inactive	inactive	CC50 (CCRF-CEM): > 250 µM; CC50 (L1210): ≥ 250 µM; Activity (Human betaherpesvirus 5 [13]): inactive; Activity (Punta Toro virus): inactive; Activity [14]: inactive
CCOP(=O)(OCC)[C@@H]1C[C@@H](n2cc(Cn3cnc4c(N)ncnc43)nn2)ON1C (racemic)	> 250 µM	inactive	inactive	inactive	inactive	inactive	inactive	inactive	inactive	inactive	inactive	inactive	inactive	inactive	inactive	> 100 µM	inactive	inactive	inactive	inactive	CC50 (CCRF-CEM): > 250 µM; CC50 (L1210): 140 µM; Activity (Human betaherpesvirus 5 [13]): inactive; Activity (Punta Toro virus): inactive; Activity [14]: inactive
CCOP(=O)(OCC)[C@@H]1C[C@H](n2cc(Cn3ccc(=O)[nH]c3=O)nn2)ON1C (racemic)	> 250 µM	inactive	inactive	inactive	inactive	inactive	inactive	inactive	inactive	inactive	inactive	inactive	inactive	inactive	inactive	> 100 µM	inactive	inactive	inactive	inactive	CC50 (CCRF-CEM): > 250 µM; CC50 (L1210): 235 µM; Activity (Human betaherpesvirus 5 [13]): inactive; Activity (Punta Toro virus): inactive; Activity [14]: inactive
CCOP(=O)(OCC)[C@@H]1C[C@H](n2cc(C(=O)OC)nn2)ON1C (relative stereo)	> 250 µM	inactive	inactive	inactive	inactive	inactive	inactive	inactive	inactive	inactive	inactive	inactive	inactive	inactive	inactive	> 100 µM	inactive	inactive	inactive	inactive	CC50 (CCRF-CEM): > 250 µM; CC50 (L1210): 166 µM; Activity (Human betaherpesvirus 5 [13]): inactive; Activity (Punta Toro virus): inactive; Activity [14]: inactive
